In ChEMBL document CHEMBL5724801, “EUbOPEN Chemogenomics Library - Multiplex” (2024):
Several values for one entry are separate records, joined by “and”; a condition that tells them apart may be missing. Equal values may be shown once.

Tested on: HEK-293T
Experiment: Multiplex assay against HEK293T
Format: toxicity, cell-based
Conditions: human
How it was run: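 With compound added, live cells were imaged on a CQ1 microscope at 37°C and 5% CO2; staining with Hoechst33342, BioTracker Green Microtubule Cytoskeleton Dye, MitoTracker Red and Annexin V Alexa Fluor 680 had been done at seeding. The CellPathfinder machine-learning gating scheme split cells into Hoechst high-intensity objects or normal cells, normal cells into healthy, pyknosed or fragmented nuclei, and pyknosed cells into mitotic or apoptotic. The tubulin, mitochondrial-mass and membrane-permeability phenotypes are per cents of healthy-nucleus cells.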

[1] = 12 h, 1 µM, compound concentration 1 uM
[2] = 12 h, 10 µM, compound concentration 10 uM
[3] = 24 h, 1 µM, compound concentration 1 uM
[4] = 24 h, 10 µM, compound concentration 10 uM
[5] = 48 h, 1 µM, compound concentration 1 uM
[6] = 48 h, 10 µM, compound concentration 10 uM

With `CCCCCCNC(=O)Nc1ccc(S(=O)(=O)Nc2ccc(CCNC[C@H](O)COc3ccc(O)cc3)cc2)cc1` [L-755507] the “Population Apoptotic (%)” value [1] was 35% and 31%, the “Population Fragmented Nuclei (%)” value [1] was 8% and 6% and the “Population Healthy Nuclei (%)” value [1] was 84% and 83%. The “Population Hoechst High Intensity Objects (%)” value [1] was 7%, the “Population Membrane Permeable-Phenotype (%)” value [1] was 0% and the “Population Mitochondria Different-Phenotype (%)” value [1] was 39% and 64%. For the same molecule, the “Population Mitotic Cells (%)” value [1] was 64% and 68%, the “Population Normal (%)” value [1] was 92% and the “Population Pyknosed Nuclei (%)” value [1] was 7% and 10%. The “Population Tubulin-Different-Phenotype (%)” value [1] was 28% and 32%, the “Total Cell Count” value [1] was 494 and 403 and the “Population Apoptotic (%)” value [2] was 58% and 71%. For the same molecule, the “Population Fragmented Nuclei (%)” value [2] was 10% and 8%, the “Population Healthy Nuclei (%)” value [2] was 74% and 79% and the “Population Hoechst High Intensity Objects (%)” value [2] was 17% and 7%. For the same molecule, the “Population Membrane Permeable-Phenotype (%)” value [2] was 0%, the “Population Mitochondria Different-Phenotype (%)” value [2] was 69% and 87% and the “Population Mitotic Cells (%)” value [2] was 41% and 28%. The “Population Normal (%)” value [2] was 82% and 92%, the “Population Pyknosed Nuclei (%)” value [2] was 14% and 11% and the “Population Tubulin-Different-Phenotype (%)” value [2] was 68% and 61%. The “Total Cell Count” value [2] was 384 and 341, the “Population Apoptotic (%)” value [3] was 19% and 30% and the “Population Fragmented Nuclei (%)” value [3] was 9% and 11%. For the same molecule, the “Population Healthy Nuclei (%)” value [3] was 80%, the “Population Hoechst High Intensity Objects (%)” value [3] was 5% and 4% and the “Population Membrane Permeable-Phenotype (%)” value [3] was 0%. For the same molecule, the “Population Mitochondria Different-Phenotype (%)” value [3] was 20% and 42%, the “Population Mitotic Cells (%)” value [3] was 80% and 70% and the “Population Normal (%)” value [3] was 94% and 95%. The “Population Pyknosed Nuclei (%)” value [3] was 9% and 7%, the “Population Tubulin-Different-Phenotype (%)” value [3] was 20% and 22% and the “Total Cell Count” value [3] was 634 and 547. For the same molecule, the “Population Apoptotic (%)” value [4] was 26% and 48%, the “Population Fragmented Nuclei (%)” value [4] was 8% and 7% and the “Population Healthy Nuclei (%)” value [4] was 80% and 83%. For the same molecule, the “Population Hoechst High Intensity Objects (%)” value [4] was 14% and 9%, the “Population Membrane Permeable-Phenotype (%)” value [4] was 0% and the “Population Mitochondria Different-Phenotype (%)” value [4] was 59% and 68%. The “Population Mitotic Cells (%)” value [4] was 73% and 51%, the “Population Normal (%)” value [4] was 85% and 90% and the “Population Pyknosed Nuclei (%)” value [4] was 11% and 9%. The “Population Tubulin-Different-Phenotype (%)” value [4] was 42% and 51%, the “Total Cell Count” value [4] was 461 and 402 and the “Population Apoptotic (%)” value [5] was 10% and 15%. For the same molecule, the “Population Fragmented Nuclei (%)” value [5] was 12% and 13%, the “Population Healthy Nuclei (%)” value [5] was 81% and 80% and the “Population Hoechst High Intensity Objects (%)” value [5] was 3% and 5%. For the same molecule, the “Population Membrane Permeable-Phenotype (%)” value [5] was 2%, the “Population Mitochondria Different-Phenotype (%)” value [5] was 16% and 24% and the “Population Mitotic Cells (%)” value [5] was 89% and 84%. The “Population Normal (%)” value [5] was 96% and 94%, the “Population Pyknosed Nuclei (%)” value [5] was 6% and the “Population Tubulin-Different-Phenotype (%)” value [5] was 15% and 20%. The “Total Cell Count” value [5] was 1052 and 775, the “Population Apoptotic (%)” value [6] was 46% and 65% and the “Population Fragmented Nuclei (%)” value [6] was 15% and 13%. The “Population Healthy Nuclei (%)” value [6] was 75% and 80%, the “Population Hoechst High Intensity Objects (%)” value [6] was 11% and 8% and the “Population Membrane Permeable-Phenotype (%)” value [6] was 1% and 0%. The “Population Mitochondria Different-Phenotype (%)” value [6] was 36% and 47%, the “Population Mitotic Cells (%)” value [6] was 53% and 34% and the “Population Normal (%)” value [6] was 88% and 91%. For the same molecule, the “Population Pyknosed Nuclei (%)” value [6] was 9% and 5%, the “Population Tubulin-Different-Phenotype (%)” value [6] was 32% and 39% and the “Total Cell Count” value [6] was 598 and 596.
In the case of `CN1CCN2c3ncccc3Cc3ccccc3C2C1` (configuration not stated) [MIRTAZAPINE], the “Population Apoptotic (%)” value [1] is reported as 58% and 51%, the “Population Fragmented Nuclei (%)” value [1] is reported as 4% and 3% and the “Population Healthy Nuclei (%)” value [1] is reported as 88% and 79%. The “Population Hoechst High Intensity Objects (%)” value [1] was 5% and 7%, the “Population Membrane Permeable-Phenotype (%)” value [1] was 0% and the “Population Mitochondria Different-Phenotype (%)” value [1] was 41% and 68%. For the same molecule, the “Population Mitotic Cells (%)” value [1] was 41% and 48%, the “Population Normal (%)” value [1] was 94% and 92% and the “Population Pyknosed Nuclei (%)” value [1] was 7% and 17%. The “Population Tubulin-Different-Phenotype (%)” value [1] was 22% and 21%, the “Total Cell Count” value [1] was 402 and 329 and the “Population Apoptotic (%)” value [2] was 45% and 47%. The “Population Fragmented Nuclei (%)” value [2] was 9% and 5%, the “Population Healthy Nuclei (%)” value [2] was 75% and 79% and the “Population Hoechst High Intensity Objects (%)” value [2] was 6%. For the same molecule, the “Population Membrane Permeable-Phenotype (%)” value [2] was 0% and 1%, the “Population Mitochondria Different-Phenotype (%)” value [2] was 49% and 64% and the “Population Mitotic Cells (%)” value [2] was 54% and 52%. The “Population Normal (%)” value [2] was 93%, the “Population Pyknosed Nuclei (%)” value [2] was 15% and the “Population Tubulin-Different-Phenotype (%)” value [2] was 43% and 36%. For the same molecule, the “Total Cell Count” value [2] was 228 and 240, the “Population Apoptotic (%)” value [3] was 33% and 42% and the “Population Fragmented Nuclei (%)” value [3] was 9% and 6%. For the same molecule, the “Population Healthy Nuclei (%)” value [3] was 80% and 79%, the “Population Hoechst High Intensity Objects (%)” value [3] was 3% and 6% and the “Population Membrane Permeable-Phenotype (%)” value [3] was 0%. The “Population Mitochondria Different-Phenotype (%)” value [3] was 35% and 47%, the “Population Mitotic Cells (%)” value [3] was 66% and 57% and the “Population Normal (%)” value [3] was 97% and 93%. For the same molecule, the “Population Pyknosed Nuclei (%)” value [3] was 10% and 14%, the “Population Tubulin-Different-Phenotype (%)” value [3] was 18% and 17% and the “Total Cell Count” value [3] was 601 and 373. For the same molecule, the “Population Apoptotic (%)” value [4] was 44% and 32%, the “Population Fragmented Nuclei (%)” value [4] was 9% and 5% and the “Population Healthy Nuclei (%)” value [4] was 78% and 80%. For the same molecule, the “Population Hoechst High Intensity Objects (%)” value [4] was 3% and 5%, the “Population Membrane Permeable-Phenotype (%)” value [4] was 0% and the “Population Mitochondria Different-Phenotype (%)” value [4] was 40% and 44%. The “Population Mitotic Cells (%)” value [4] was 55% and 67%, the “Population Normal (%)” value [4] was 96% and 94% and the “Population Pyknosed Nuclei (%)” value [4] was 12% and 13%. For the same molecule, the “Population Tubulin-Different-Phenotype (%)” value [4] was 28% and 18%, the “Total Cell Count” value [4] was 274 and 314 and the “Population Apoptotic (%)” value [5] was 23% and 44%. The “Population Fragmented Nuclei (%)” value [5] was 11% and 13%, the “Population Healthy Nuclei (%)” value [5] was 82% and 80% and the “Population Hoechst High Intensity Objects (%)” value [5] was 2% and 3%. The “Population Membrane Permeable-Phenotype (%)” value [5] was 1% and 0%, the “Population Mitochondria Different-Phenotype (%)” value [5] was 19% and 21% and the “Population Mitotic Cells (%)” value [5] was 76% and 55%. For the same molecule, the “Population Normal (%)” value [5] was 97% and 96%, the “Population Pyknosed Nuclei (%)” value [5] was 6% and the “Population Tubulin-Different-Phenotype (%)” value [5] was 13% and 9%. The “Total Cell Count” value [5] was 885 and 562, the “Population Apoptotic (%)” value [6] was 31% and 30% and the “Population Fragmented Nuclei (%)” value [6] was 14% and 11%. The “Population Healthy Nuclei (%)” value [6] was 74% and 81%, the “Population Hoechst High Intensity Objects (%)” value [6] was 2% and 3% and the “Population Membrane Permeable-Phenotype (%)” value [6] was 0%. The “Population Mitochondria Different-Phenotype (%)” value [6] was 36% and 30%, the “Population Mitotic Cells (%)” value [6] was 68% and 69% and the “Population Normal (%)” value [6] was 97% and 96%. The “Population Pyknosed Nuclei (%)” value [6] was 10% and 7%, the “Population Tubulin-Different-Phenotype (%)” value [6] was 20% and 12% and the “Total Cell Count” value [6] was 390 and 521.
